In brackets after ≈: the same amount, converted by molar mass.
How the values were obtained:
[1] = system: THP-1; test: Antiinflammatory activity in human THP1 cells assessed as inhibition of LPS-induced TNFalpha at 10 uM by ELISA; assay type: functional
Procedure, shortened: (§1)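 THP-1 cells grown in RPMI 1640 with 10% FBS, penicillin and streptomycin, then differentiated with PMA. After plating, cells took test compound or vehicle (0.5% DMSO) for 30 min at 37 °C. LPS (E. coli 0127:B8) was then added and plates were kept 24 h at 37 °C, 5% CO2. Supernatant TNF-α and IL-6 measured by ELISA. Percent inhibition was taken against control, and IC50 by nonlinear regression.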

[2] = system: THP-1; test: Antiinflammatory activity in human THP1 cells assessed as inhibition of IL6 at 10 uM by ELISA; assay type: functional; procedure, shortened: as §1
[3] = system: THP-1; test: Cytotoxicity against human THP1 cells at 10 uM; assay type: functional
Procedure, shortened: (§2)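 PMA-differentiated THP-1 cells in RPMI 1640 with 10% FBS were pretreated 30 min at 37 °C with compound or vehicle (0.5% DMSO). They were then stimulated with LPS for 24 h at 37 °C, 5% CO2. Viability was scored with CCK-8 in the same wells as the cytokine assay.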

[4] = biological target: Phosphodiesterase 4 (Homo sapiens, UniProt P27815+Q08499+Q07343+Q08493); test: Inhibition of PDE4 in human U937 cells by cAMP SPA enzyme assay; assay type: cell-based; details: u-937
[5] = system: PBMC; test: Antiinflammatory activity in […] PBMC assessed as inhibition of LPS-induced TNFalpha by ELISA; assay type: functional, cell-based; details: Homo sapiens
[6] = system: THP-1; test: Antiinflammatory activity in human THP1 cells assessed as inhibition of LPS-induced TNFalpha at 30 uM by ELISA; assay type: functional; procedure, shortened: as §1
[7] = system: Trypanosoma cruzi; test: Antichagasic activity against Trypanosoma cruzi; assay type: functional, organism-based
[8] = biological target: Cyclin-dependent kinase 1/cyclin B1 (Homo sapiens, UniProt P06493); test: Inhibition of CDK1/cyclinB; assay type: protein-complex assay
[9] = system: Escherichia coli; test: Antimicrobial activity against Escherichia coli; assay type: functional, organism-based
[10] = system: Candida albicans; test: Antimicrobial activity against Candida albicans; assay type: functional, organism-based
[11] = biological target: Mitogen-activated protein kinase 14 (Homo sapiens, UniProt Q16539); test: Inhibition of p38alpha MAPK
[12] = system: Mus musculus; test: Inhibition of LPS-induced TNFalpha release in mouse at 20 mg/kg, po; assay type: functional
[13] = system: THP-1; test: Antiinflammatory activity in human THP1 cells assessed as inhibition of LPS-induced TNFalpha by ELISA; assay type: functional, cell-based; procedure, shortened: as §1
[14] = system: THP-1; test: Antiinflammatory activity in human THP1 cells assessed as inhibition of LPS-induced IL6 by ELISA; assay type: functional, cell-based; procedure, shortened: as §1
[15] = system: THP-1; test: Cytotoxicity against human THP1 cells; assay type: functional, cell-based; procedure, shortened: as §2
[16] = system: THP-1; test: Antiinflammatory activity in human THP1 cells assessed as inhibition of LPS-induced TNFalpha at 1 uM by ELISA; assay type: functional; procedure, shortened: as §1
[17] = system: THP-1; test: Antiinflammatory activity in human THP1 cells assessed as inhibition of LPS-induced IL6 at 1 uM by ELISA; assay type: functional; procedure, shortened: as §1
[18] = system: THP-1; test: Cytotoxicity against human THP1 cells at 1 uM; assay type: functional; procedure, shortened: as §2

Sequence of Mitogen-activated protein kinase 14 (Q16539 whole entry): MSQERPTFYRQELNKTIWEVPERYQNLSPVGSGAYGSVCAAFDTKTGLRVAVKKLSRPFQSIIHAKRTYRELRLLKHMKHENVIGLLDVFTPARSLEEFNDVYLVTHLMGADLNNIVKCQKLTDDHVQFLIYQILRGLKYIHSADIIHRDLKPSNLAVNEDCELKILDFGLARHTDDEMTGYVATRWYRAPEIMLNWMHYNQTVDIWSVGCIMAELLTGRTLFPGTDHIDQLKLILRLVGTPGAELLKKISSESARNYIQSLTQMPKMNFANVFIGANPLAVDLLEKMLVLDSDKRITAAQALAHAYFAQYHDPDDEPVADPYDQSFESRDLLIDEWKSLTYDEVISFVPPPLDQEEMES
Sequence of Cyclin-dependent kinase 1/cyclin B1 (P06493 whole entry): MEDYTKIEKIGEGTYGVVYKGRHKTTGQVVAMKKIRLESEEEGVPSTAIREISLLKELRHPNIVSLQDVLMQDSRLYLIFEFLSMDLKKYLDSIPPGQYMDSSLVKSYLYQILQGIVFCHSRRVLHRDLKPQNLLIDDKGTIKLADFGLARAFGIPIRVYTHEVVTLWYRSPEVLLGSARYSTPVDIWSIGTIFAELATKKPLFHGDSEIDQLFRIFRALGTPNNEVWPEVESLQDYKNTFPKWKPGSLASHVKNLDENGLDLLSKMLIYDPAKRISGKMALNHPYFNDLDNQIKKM
Sequence of Cyclin-dependent kinase 1/cyclin B1 (P14635 whole entry, further chain): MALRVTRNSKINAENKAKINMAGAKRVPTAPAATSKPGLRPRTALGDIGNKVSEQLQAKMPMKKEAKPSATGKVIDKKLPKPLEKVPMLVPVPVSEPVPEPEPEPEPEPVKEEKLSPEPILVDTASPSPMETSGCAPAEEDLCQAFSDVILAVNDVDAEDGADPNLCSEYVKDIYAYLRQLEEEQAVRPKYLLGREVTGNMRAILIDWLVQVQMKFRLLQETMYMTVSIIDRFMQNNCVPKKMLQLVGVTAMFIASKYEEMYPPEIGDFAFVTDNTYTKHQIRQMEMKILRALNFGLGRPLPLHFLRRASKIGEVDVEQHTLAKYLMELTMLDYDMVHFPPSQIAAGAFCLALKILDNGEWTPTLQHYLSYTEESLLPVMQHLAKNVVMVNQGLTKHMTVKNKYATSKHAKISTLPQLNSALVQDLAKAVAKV

| SMILES | inhibition at 10 µM [1] [%] | inhibition at 10 µM [2] [%] | inhibition at 10 µM [3] [%] | also measured |
| --- | --- | --- | --- | --- |
| O=c1[nH]c(=O)c2cc(CCCO)cnc2[nH]1 | 0 | 37 | 12 | – |
| OCCCc1cnc2ncnn2c1 | 4 | 43 | 0 | – |
| Cc1ccc(-c2cc3ncc(C(=O)c4cc(C)ccc4O)cn3n2)cc1 | 0 | 9 | 5 | – |
| CCn1ncc2cc(CCCO)cnc21 | 0 | 45 | 8 | – |
| COc1ccc(-c2nn(-c3ccccc3)c3ncc(C(=O)c4cc(C)ccc4O)cc23)cc1 | 0 | 49 | 27 | – |
| Cc1ccc(O)c(C(=O)c2cnc3[nH]c(=O)[nH]c(=O)c3c2)c1 | 6 | 39 | 0 | – |
| CCn1ncc2c(-c3cncc(Br)c3)c(C#N)c(C)nc21 | – | – | – | IC50 [4]: > 1 µM; IC50 [5]: 0.027 µM |
| COC[C@H](O)[C@@H](OC)[C@@H](OC)C1=CC2C(C)=NN(C)C2N=C1 (some centres not stated) | 20 | 35 | 5 | inhibition at 30 µM [6]: 30% |
| CCO[C@@H](C1=CC2C(C)=NN(c3ccccc3)C2N=C1)[C@H](O)[C@@H](O)COC (some centres not stated) | 2 | 43 | 8 | – |
| COc1ccc(-c2nn(-c3ccccc3)c3ncc(CCCO)cc23)cc1 | 12 | 36 | 10 | – |
| CCO[C@@H](C1=CC2C(c3ccc(O)cc3)=NN(c3ccccc3)C2N=C1)[C@H](O)[C@@H](O)CO (some centres not stated) | 0 | 40 | 5 | – |
| Cc1nn(-c2ccccc2)c2ncc(CCCO)cc12 | 8 | 19 | 16 | – |
| Cc1cc(C)c(O)c(C(=O)c2cnc3c(c2)c(C)nn3-c2ccccc2)c1 | 0 | 44 | 14 | – |
| Cc1ccc(O)c(C(=O)c2cnc3c(c2)c(C)nn3C)c1 | 0 | 60 | 41 | – |
| OCCCc1cnc2nc3ccccc3n2c1 | 0 | 18 | 9 | – |
| Cc1ccc(O)c(C(=O)c2cnc3onc(-c4ccccc4)c3c2)c1 | 0 | 63 | 25 | – |
| Cc1ccc(O)c(C(=O)c2cnc3c(c2)c(C)nn3-c2ccccc2)c1 | 0 | 54 | 39 | – |
| Cc1nn(-c2ccccc2)c2nc(-c3ccccc3)cc(C(=O)N/N=C/c3ccc(O)cc3)c12 | – | – | – | IC50 [7]: 1.9 µg/mL (≈ 4.25 µM) |

| SMILES | inhibition at 10 µM [1] [%] | inhibition at 10 µM [2] [%] | inhibition at 10 µM [3] [%] | also measured |
| --- | --- | --- | --- | --- |
| CCO[C@@H](C1=CC2C(C)=NN(c3ccccc3)C2N=C1)[C@H](OC)[C@@H](O)COC (some centres not stated) | 19 | 44 | 4 | inhibition at 30 µM [6]: 30% |
| CCn1ncc2c(-c3cncc(C)c3)c(/C=C/C(=O)O)cnc21 | – | – | – | IC50 [4]: > 1 µM; IC50 [5]: 0.0157 µM |
| CC(=O)OCCCc1cnc2ccnn2c1 | 13 | 66 | 0 | – |
| Cc1nn(C)c2ncc(CCCO)cc12 | 6 | 27 | 7 | – |
| Cc1ccc(-c2cc3ncc(CCCO)cn3n2)cc1 | 0 | 0 | 9 | – |
| CC(=O)OCCCc1cnc2ncnn2c1 | 7 | 45 | 0 | – |
| CCn1ncc2cc(CCCOC(C)=O)cnc21 | 0 | 16 | 13 | – |
| CCNCc1cncc(-c2cnc3c(c2)C(c2nc4cc(F)ccc4[nH]2)N=N3)c1 (configuration not stated) | – | – | – | IC50 [8]: 0.0007 µM |
| CCO[C@@H](C1=CC2C(C)=NN(c3ccccc3)C2N=C1)[C@H](O)[C@@H](O)CO (some centres not stated) | 3 | 44 | 9 | – |
| COc1cc(-c2cc(-c3ccc(Cl)c(Cl)c3)nc3[nH]nc(C)c23)cc(OC)c1OC | – | – | – | IC50 [9]: 22 µM; IC50 [10]: 18 µM |
| COc1ccc(C(=O)NN2CCOCC2)cc1-c1n[nH]c2nc(Nc3ccc(F)cc3F)ccc12 | – | – | – | IC50 [11]: 0.0007 µM; inhibition in vivo at 20 mg/kg [12]: 97% |
| Cc1nn(C)c2ncc(C(=O)c3cc(F)ccc3O)cc12 | 0 | 34 | 19 | – |
| Cc1ccc(O)c(C(=O)c2cnc3onc(C)c3c2)c1 | 5 | 58 | 16 | IC50 [13]: > 100 µM; IC50 [14]: 0.16 µM; IC50 [15]: > 100 µM |
| COC[C@H](O)[C@@H](OC)[C@@H](OC)c1cnc2cc(-c3ccc(C)cc3)nn2c1 | 18 | 34 | 3 | inhibition at 30 µM [6]: 30% |
| Cc1ccc(O)c(C(=O)c2cnc3nc4ccccc4n3c2)c1 | 5 | 32 | 37 | – |
| CCO[C@@H](C1=CC2C(c3ccc(OC)cc3)=NN(c3ccccc3)C2N=C1)[C@H](OC)[C@@H](O)COC (some centres not stated) | 15 | 35 | 6 | inhibition at 30 µM [6]: 30% |
| C[C@@H]1C[C@H]2[C@@H]3CCC4=CC(=O)C=C[C@]4(C)[C@@]3(F)[C@@H](O)C[C@]2(C)[C@@]1(O)C(=O)CO [DEXAMETHASONE] | – | – | – | IC50 [13]: 0.05 µM; IC50 [14]: 0.007 µM; IC50 [15]: > 100 µM; inhibition at 1 µM [16]: 72%; inhibition at 1 µM [17]: 94%; inhibition at 1 µM [18]: 0% |
